Out of some 330,000 compounds screened, about 350 (0.11%) were called active.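 The calls were made as follows: active = activation more than six SD over the plate average, tested at 20 µM; inactive = the rest.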 For the sample, actives were picked, then their nearest neighbours and some compounds at random.
target: Apelin receptor (Homo sapiens) (UniProt P35414); experiment: agonists of human apelin receptor APJ, primary screen, CHO-K1 cells, PathHunter beta-arrestin, luminescence (AID 2520); conditions: at 20 µM, stronger effect = higher value, 0% DMSO wells, 100% apelin;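 also: 0% = DMSO alone and 100% = apelin-13 at 10 nM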
In short: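 Test system: CHO-K1 APJ beta-arrestin complementation cell line | Compound: Single test compound dose, 20 µM final, 1% DMSO | Incubation: Compound 90 min 25 °C, reagent 1 h | Measured by: beta-gal luminescence | Read-out basis: APJ–arrestin association signal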

Apelin receptor (Homo sapiens), sequence (P35414 whole entry, looked up): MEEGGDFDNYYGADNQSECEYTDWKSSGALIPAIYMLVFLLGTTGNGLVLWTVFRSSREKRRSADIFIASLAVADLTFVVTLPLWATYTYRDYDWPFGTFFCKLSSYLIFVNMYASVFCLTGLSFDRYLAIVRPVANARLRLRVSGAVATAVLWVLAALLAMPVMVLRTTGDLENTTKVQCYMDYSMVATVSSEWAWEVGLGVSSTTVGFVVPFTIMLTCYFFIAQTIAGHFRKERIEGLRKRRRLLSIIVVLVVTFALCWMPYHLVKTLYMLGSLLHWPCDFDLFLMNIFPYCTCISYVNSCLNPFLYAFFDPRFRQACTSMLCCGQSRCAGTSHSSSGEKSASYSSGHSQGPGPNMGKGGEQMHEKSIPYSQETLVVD

Structure (SMILES)	activation
Cc1[nH]c(C)c(S(=O)(=O)N2CCN(c3cccc(C(F)(F)F)c3)CC2)c1C(=O)N1CCCC1	0.662% (inactive)
CCCS(=O)(=O)N1CCN=C1SCc1cccc(F)c1	2.13% (inactive)
COc1cc(NC(=O)COC(=O)c2cc(S(=O)(=O)N3CCOCC3)ccc2F)cc(OC)c1	-0.441% (inactive)
COc1ccccc1Oc1ccc(N2CC(C(=O)OCC(=O)c3ccc(F)cc3)CC2=O)cc1 (stereo not drawn)	-2.79% (inactive)
CC(C)(C)Nc1c(N)c(=O)oc2ccccc12	-1.36% (inactive)
O=C(c1ccccc1)N1CCN(C(=O)c2cc3nc(-c4ccccc4)cc(C(F)(F)F)n3n2)CC1	-0.488% (inactive)
COc1cccc(OC)c1CN(C)C(=O)c1cnccc1C(F)(F)F	-2.03% (inactive)
CCc1ccccc1NC(=O)CN(C)C(=O)COc1ccc(C)nc1[N+](=O)[O-]	-1.82% (inactive)
COc1ccccc1NC(=O)C1=C(C)Nc2nc3ccccc3n2C1c1cccs1 (stereo not drawn)	-1.44% (inactive)
Cc1nn(C)cc1N1C(=O)c2cccc3c(N)ccc(c23)C1=O	-0.917% (inactive)
O=S(=O)(N1CCCCC1)N1CCNCC1	2.29% (inactive)
O=C(Nc1ccc(F)c([N+](=O)[O-])c1)C1CC(=O)N(Cc2ccccc2)C1 (stereo not drawn)	-2.4% (inactive)
CCc1ccc(N2CC(C(=O)NC3=NCCS3)CC2=O)cc1 (stereo not drawn)	10.1% (inactive)
CC(C)(C)n1nnc(CCc2nnn(C(C)(C)C)n2)n1	-4.6% (inactive)
COc1ccccc1N(C)S(=O)(=O)c1ccc(Cl)c(C(=O)Nc2ccncc2)c1	4.67% (inactive)
Cc1csc(SCC(=O)N(c2ccccc2)C(C)C)n1	-5.06% (inactive)
COc1ccc(N2CCN(C(=O)c3ccccc3NC(=O)C3=C(C)OCCS3)CC2)cc1	-4.76% (inactive)
C=CCOc1ccc(C2/C(=C(\O)c3c(C)[nH]c(C(=O)OC)c3C)C(=O)C(=O)N2CCN(C)C)cc1 (stereo not drawn)	-0.14% (inactive)
CCCCC(=O)Nc1cc(C)c2c(=O)oc3ccccc3c2n1	7.83% (inactive)
COc1ccc(S(=O)(=O)Nc2ccc(F)cc2)c(C)c1C	-0.449% (inactive)

Structure (SMILES)	activation
O=C(N/N=C/c1cccc(OCc2ccccc2)c1)c1ccc(Br)o1	12% (inactive)
CN(C)N1C(N)=C(C#N)C(c2ccc(Br)cc2)C2=C1CCCC2=O (stereo not drawn)	0.53% (inactive)
Fc1ccc(CNCc2ccc(Br)cc2)cc1	-1.03% (inactive)
CC(=O)c1ccccc1OCc1ccc(C(=O)c2ccccc2)cc1	-3.74% (inactive)
CN1CCN(CC#CCC2(O)c3ccccc3-c3ccccc32)CC1	-0.677% (inactive)
CN(C)c1nc2n(c(=O)n1)CCO2	-2.79% (inactive)
Cc1ccc(C(=O)C(C)OC(=O)Cc2n[nH]c(=O)c3ccccc23)cc1C (stereo not drawn)	6.72% (inactive)
CC1=C(C/C=C(\C)CCCC(C)CCCC(C)CCCC(C)C)C(=O)c2ccccc2C1=O (stereo not drawn)	16.4% (inactive)
COC(=O)c1ccc(NC(=O)CSc2nnc(C3CC3)n2C)cc1	-3.11% (inactive)
CCN1C(=O)c2cccc3c(N)ccc1c23	24% (active)
CC1CN(C(=O)CCC(=O)NCCCN2CCC(Cc3ccccc3)CC2)c2cc(Cl)ccc2O1 (stereo not drawn)	-4.59% (inactive)
COC(=O)c1ccc(COc2ccc(/C=N/NC(=O)C(=O)Nc3ccc(OC)cc3)cc2OC)o1	-4.37% (inactive)
CC(NC(=O)c1ccc(Cl)cc1)C(=O)N1CCCCC1 (stereo not drawn)	0.246% (inactive)
Cc1ccc(NS(=O)(=O)c2c(C)[nH]c(C)c2C(=O)N2CCCCC2)c(C)c1	-0.00146% (inactive)
CCCCc1cc(=O)oc2c(C)c(OCC(=O)N3CCC(C(N)=O)CC3)ccc12	-4.2% (inactive)
COCCCNC(=S)N(CCN(C)C)Cc1cc2cc3c(cc2[nH]c1=O)OCCO3	-4.21% (inactive)
Cn1ccnc1-c1nnn(-c2ccc(F)cc2)n1	-4.89% (inactive)
CC1(C(=O)NNC(=S)NCC2CCCO2)CC1(Cl)Cl (stereo not drawn)	-1.22% (inactive)
COc1cccc2c(O)cc(=O)n(C)c12	-2.86% (inactive)
CC1=NN(C(=O)CCc2ccccc2O)C(O)(C(F)(F)F)C1 (stereo not drawn)	-2.46% (inactive)

Structure (SMILES)	activation
COc1cccc(N(CC(=O)NC2CCCC2)C(=O)Cn2nnc(-c3ccc(C)cc3)n2)c1	0.507% (inactive)
CC1(C)NC(=O)N(CC(=O)N2CCN(S(=O)(=O)c3ccccc3F)CC2)C1=O	-2.41% (inactive)
Cc1ccc2nc(-c3ccc(NC(=O)c4cccnc4)cc3)oc2c1	14.6% (active)
Cc1ccc(NC(=O)CN(C)C(=O)c2cccc(S(=O)(=O)N3CCCC3)c2)cc1	-1.65% (inactive)
Cc1nn(Cc2ccccc2)c(C)c1C(=O)NCCCN1CCCC1=O	-4.22% (inactive)
Cc1ccc(S(=O)(=O)NCc2nc3ccccc3c(=O)n2N)cc1	-0.607% (inactive)
O=[N+]([O-])c1cc(Cl)cc(/C=N/NC(=S)Nc2cc(S(=O)(=O)N3CCOCC3)ccc2Cl)c1O	-5.98% (inactive)
CCOC(=O)CSc1nnc(NC(=O)C2CC(=O)N(c3ccc(F)cc3)C2)s1 (stereo not drawn)	-4.52% (inactive)
CCCCN(CC)C(=O)CN(C)S(=O)(=O)c1cccc2nsnc12	-2.83% (inactive)
CC(C)NC(=O)Nc1cccc2c1O[C@@H](CN(C)S(=O)(=O)c1ccc(F)cc1)[C@@H](C)CN([C@H](C)CO)C2=O	-0.163% (inactive)
Cc1ccc(C)c(NC(=O)NNC(=O)c2ccc3ccccc3c2O)c1	10% (inactive)
CCc1nn(-c2cc(Oc3cccc4ccccc34)nc(-c3ccccc3)n2)c(N)c1C#N	-3.92% (inactive)
CN(C(=O)CN1C(=O)NC(C)(CCc2ccccc2)C1=O)c1ccccc1 (stereo not drawn)	-2.66% (inactive)
CCn1c(CSCc2c(Cl)cccc2Cl)n[nH]c1=S	-4.78% (inactive)
Cc1ccnc(NS(=O)(=O)c2ccc(NC(=O)c3ccc(S(=O)(=O)N(C)C)cc3)cc2)n1	-2.66% (inactive)
CC[C@@]1(C(=O)OC)N[C@H](CN(C)C(C)=O)[C@@H]2C(=O)N(C)C(=O)[C@@H]21	-1.38% (inactive)
O=C(OCC(=O)c1cccs1)c1ccc([N+](=O)[O-])o1	3.99% (inactive)
CN(C)/C=C(\C#N)C(=O)c1cccnc1Oc1cccc(F)c1	-4.09% (inactive)

— PubChem BioAssay AID2520 (Sanford-Burnham Center for Chemical Genomics, 2010)
